Source: PubChem
Rows were chosen to be rich in hits. Some 1.7% of all compounds tested hit in one or more screens of this group.
IDE act: human IDE activators in live cells, primary screen, fluorescence polarization, HEK cells, FAbeta-B substrate; Insulin-degrading enzyme (Homo sapiens), P14735; FAbeta-B cleavage; 0% vehicle, 100% cell-free pure enzyme wells; activation, % at 5.96 µM; 340,000 tested, 0.073% active; AID 493087, 2011;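 active means activation above the mean of all tested compounds plus 3 SD, set per screening campaign, cut at about 17% in these data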
IDE cell inh: human IDE inhibitors in live cells, primary screen, fluorescence polarization, HEK cells, FAbetaB substrate | Insulin-degrading enzyme (Homo sapiens), P14735 | inhibition, % at 5.59 µM | FAbetaB cleavage | AID 434962, 2010 | 320,000 tested, 0.41% active;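 active means percent inhibition above the average of all tested compounds plus 3 SD, set per screening campaign, cut at about 16% in these data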;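 further: IDE supplied by intact live HEK cells; FP after avidin binding of uncleaved biotin substrate so inhibition keeps polarization high; 0% = DMSO wells and 100% = 60 µM reference IDE inhibitor Ii1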
TPT1 inh: Candida albicans TPT1 enzyme inhibitors, primary screen, biochemical, fluorescence polarization; AID 1962, 2009; 300,000 tested, 0.81% active; recombinant caTPT1, FP RNA substrate dephosphorylation; inhibition, % at 5 µM;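 active means inhibition above the mean of all tested compounds plus 3 SD, set per screening campaign, cut at about 24% in these data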;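 further: plate controls were DMSO alone for no effect and ferristatin control at 100 nM for full effect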
Rpn11 block: Rpn11 (PSMD14) deubiquitinase inhibitors, primary screen, biochemical, fluorescence polarization, uHTS; 26S proteasome non-ATPase regulatory subunit 14 (Homo sapiens), O00487; human 26S proteasome, Ub4-pepOG fluorescence polarization; 20S core pre-blocked with epoxomicin; calls only at 20 µM; 360,000 tested, 0.59% active; AID 588493, 2011;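 active means inhibition at 20 µM, scaled to each plate's controls, above about 33%, limit read from the data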
HNF4A DNA FP: change in binding of human HNF4A to DNA, primary screen, biochemical, fluorescence polarization, FITC-DNA; Hepatocyte nuclear factor 4-alpha (Homo sapiens), P41235; 1 h; activity change, % at 10 µM; 360,000 tested, 0.3% active; AID 1224865, 2016; in the data active means activity change above about 30%, passing the limit was not always enough
CSN deneddyl inh: inhibitors of CSN-mediated cullin deneddylation, primary screen, biochemical, fluorescence polarization, uHTS. Purified CSN, SCF-Nedd8-OG deneddylation. inhibition, % at 12.5 µM. 360,000 tested, 0.38% active. AID 651999, 2013;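 active means pattern-corrected inhibition above about 35%, with an unprinted fluorescence ratio check between 0.5 and 1.5, limit read from the data, passing the limit was not always enough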;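 further: 0% = enzyme with substrate and 100% = substrate without enzyme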
Target sequence (Q92905 whole entry, looked up, one chain of several): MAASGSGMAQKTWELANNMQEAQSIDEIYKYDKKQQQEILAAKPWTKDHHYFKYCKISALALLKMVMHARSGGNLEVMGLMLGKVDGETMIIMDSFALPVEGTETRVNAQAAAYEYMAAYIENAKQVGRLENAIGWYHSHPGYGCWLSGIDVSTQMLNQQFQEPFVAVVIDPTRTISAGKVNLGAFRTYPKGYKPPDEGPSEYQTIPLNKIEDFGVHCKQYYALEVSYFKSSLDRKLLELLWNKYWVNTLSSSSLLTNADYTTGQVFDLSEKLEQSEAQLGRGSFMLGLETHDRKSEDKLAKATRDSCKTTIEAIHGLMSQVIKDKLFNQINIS
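Test system: purified human Csn5 enzyme expressed in HEK293T cells. Amount: 0.24 nM enzyme. Reagent: SCFSkp2-Nedd8OG substrate at 10 nM final. Schedule: 90 min incubation of compound, enzyme and substrate at room temperature. Detection: fluorescence polarization. Read-out: % inhibition of substrate cleavage by Csn5.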
caTPT1 confirm: Candida albicans TPT1 inhibitors, confirmation, biochemical, fluorescence polarization, triplicate | shares compounds with TPT1 inh | recombinant caTPT1, RNase T1 coupled | inhibition, % at 5 µM | 2,400 tested, 74% active | AID 2149, 2009;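 active means inhibition above the primary screen limit, the mean inhibition of all tested compounds plus 3 SD, cut at about 25% in these data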
RNase T1 counter: RNase T1 inhibitors, counter-screen for TPT1 inhibitor project, biochemical, fluorescence polarization; RNase T1 cleavage, 1536-well; shares compounds with TPT1 inh; inhibition, % at 5 µM; 2,400 tested, 83% active; AID 2153, 2009;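 active means inhibition above the solvent-only control well mean plus 3 SD, limit set per screening run, cut at about 23% in these data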;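 further: plate controls were DMSO wells with enzyme for no effect and wells without RNase T1 for full effect; inhibitors block cleavage so intact labeled substrate keeps polarization high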
Target sequence (P00651 whole entry, looked up): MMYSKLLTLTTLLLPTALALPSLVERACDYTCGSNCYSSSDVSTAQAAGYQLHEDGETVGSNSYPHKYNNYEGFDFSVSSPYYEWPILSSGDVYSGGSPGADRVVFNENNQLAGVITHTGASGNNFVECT
IDE inh confirm: human IDE inhibitors in live cells, confirmation, fluorescence polarization, HEK cells, FAbetaB substrate; shares compounds with IDE cell inh; FAbetaB cleavage; inhibition, % at 5.59 µM; 1,200 tested, 51% active; AID 435028, 2010;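 active means mean inhibition across triplicate wells above the cutoff set by the earlier primary insulin-degrading enzyme screen, cut at about 16% in these data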;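 further: 0% = DMSO wells and 100% = 60 µM reference IDE inhibitor Ii1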
HEK293 tox: cytotoxicity in HEK cells, cytotoxicity control for IDE inhibitor project, cell-based, luminescence; shares compounds with IDE cell inh; HEK293 cytotoxicity, ATP luminescence; inhibition, % at 5.59 µM; 1,200 tested, 28% active; in the data active means inhibition above about 22%;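 further: 0% = vehicle wells and 100% = reference cytotoxic drug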
* marks the source's active call; other numbers are inactive results; i = inactive; · = not tested or not shown.

SMILES	IDE act	IDE cell inh	TPT1 inh	Rpn11 block	HNF4A DNA FP	CSN deneddyl inh	caTPT1 confirm	RNase T1 counter	IDE inh confirm	HEK293 tox
CCN1CCN(Cc2c(O)ccc3c2O/C(=C\C=C\c2ccccc2OC)C3=O)CC1	-36.1	31.7*	52.9*	·	46.9*	29.2	63.6*	68.4*	55.3*	8.2
COC(=O)c1ccc(/C=C(\C#N)c2nc3ccccc3s2)cc1	6.0	31.7*	36.4*	i	-1.5	3.6	20.7	29.4*	-1.5	11.7
O=C1c2cccc3c(N4CCCCC4)ccc(c23)C(=O)N1c1ccc(O)cc1	-170.6	75.0*	72.5*	·	-103.6	14.9	60.7*	61.4*	71.7*	13.6
CCN(CC)c1ccc(/C=C(/C#N)C(=O)NC(C)C)o1	-31.7	26.8*	169.3*	·	183.8	148.5	186.0*	172.8*	30.4*	12.6
COc1cc(NC(=O)C2CCCC2)c(OC)cc1Cl	6.3	2.6	2.7	i	0.9	1.0	·	·	·	·
Cc1ccc(OCc2ccc(C(=O)Nc3cc(C)on3)o2)c([N+](=O)[O-])c1	-4.0	-1.4	-0.6	i	-2.2	6.0	·	·	·	·
O=C(CNC(=O)N1CC(=O)Nc2ccccc21)Nc1cc(Cl)ccc1Cl	-1.9	9.7	-5.0	i	-2.2	0.9	·	·	·	·
COc1cc(/C=C(\C#N)c2nc3ccccc3[nH]2)cc(OC)c1O	-93.8	92.0*	137.3*	·	104.3	157.2	133.4*	124.4*	25.9*	7.7
CNC(=O)c1c(NC(=O)c2ccc(S(=O)(=O)N3CCCC3)cc2)sc2c1CCN(C(C)C)C2	·	43.5*	148.0*	·	·	·	153.1*	145.2*	6.4	16.5
N#Cc1cc(C(=O)c2ccccc2O)cn(-c2nccs2)c1=O	-50.5	38.5*	43.7*	·	7.8	18.6	41.5*	52.0*	61.4*	13.7
O=C(NCC(=O)N(CC1CCCO1)C(C(=O)NC1CCCCC1)c1ccccc1)c1cccs1 (configuration not stated)	-1.2	-2.9	-1.1	i	-3.2	0.4	·	·	·	·
CCCCN1C(=O)c2cccc3cc(O)cc(c23)C1=O	-10.1	20.5*	37.3*	i	-5.7	-3.1	42.0*	47.9*	27.6*	12.1
NCC(=O)NNC(=O)OCC1c2ccccc2-c2ccccc21	0.6	-1.7	-2.0	i	-2.0	6.0	·	·	·	·
CCN(CC)c1ccc(/C=C(/C#N)C(=O)NCc2ccccc2)o1	-104.2	103.3*	188.9*	·	192.4	167.3	196.5*	180.3*	153.0*	5.8
N#Cc1cc(C(=O)c2cc(F)ccc2O)cn(-c2nccs2)c1=O	-42.5	33.1*	55.0*	·	36.3	-47.0	56.7*	66.8*	66.6*	13.4
CCN(CC)c1ccc(/C=C/C(=O)C2C(=O)C=C(C)OC2=O)cc1 (configuration not stated)	-142.1	64.2*	48.0*	·	76.5	-93.2	33.0*	40.3*	95.5*	12.6
COc1ccc(/C=c2\s/c(=C/C(=O)c3ccc(C)cc3)[nH]c2=O)c(OC)c1	-67.2	88.3*	66.9*	·	35.9	-36.6	28.4*	37.1*	111.8*	11.8
Cc1ccc(C2CC(c3cccs3)=NN2C(=O)CSc2nc(=O)n3cc(C)ccc3n2)cc1 (configuration not stated)	0.5	4.3	3.1	i	0.3	0.9	·	·	·	·
Cc1cc(C)nc(NC(=O)NC(=O)c2ccccc2)n1	2.2	-1.7	-3.8	i	3.5	-2.8	·	·	·	·
CN1CCN(C(=O)CCS(=O)(=O)c2cc3c(cc2Cl)NC(=O)CO3)CC1	7.5	2.6	-4.7	i	1.6	-1.1	·	·	·	·
CN1C(=O)c2ccccc2C(C(=O)O)C1c1cccc(F)c1 (configuration not stated)	-5.5	5.8	-2.0	i	2.1	0.7	·	·	·	·
N#C/C(=C/c1ccc(-c2ccc(S(N)(=O)=O)cc2)o1)c1nc2ccccc2s1	-48.0	39.9*	73.4*	·	107.3	-95.5	40.8*	50.0*	77.8*	24.4*
COc1ccc(-c2ccc(CCC(=O)O)n2CC(C)C)cc1	1.3	1.9	6.4	i	3.1	6.3	·	·	·	·
COc1cc(/C=C(\C#N)c2nc3ccccc3n2C)cc(OC)c1O	-175.0	165.6*	82.7*	·	2.8	17.5	100.6*	101.2*	26.3*	2.0
CCOC(=O)c1ccc(-n2ccnc2)c(NC(=O)c2ccc(Cl)cc2)c1	4.3	5.1	-2.9	i	-5.1	4.2	·	·	·	·
SMILES	IDE act	IDE cell inh	TPT1 inh	Rpn11 block	HNF4A DNA FP	CSN deneddyl inh	caTPT1 confirm	RNase T1 counter	IDE inh confirm	HEK293 tox
Cc1ccc(N=C2NC(=O)/C(=C/c3cn(C)c4ccccc34)S2)cc1C	-36.5	18.8*	116.8*	·	65.3*	53.6	121.1*	125.0*	52.1*	21.9
COc1ccc(C(=O)NC2CCN(Cc3ccccc3)C2)cc1S(=O)(=O)N1CCOCC1 (configuration not stated)	3.7	-0.6	·	i	1.0	-5.2	·	·	·	·
O=C(N=c1ccn(-c2nc3ccccc3nc2NS(=O)(=O)c2ccc(Cl)cc2)cc1)c1cccs1	-6.7	9.8	3.2	i	21.4	11.2	·	·	·	·
O=C1c2cccc3c(N4CCCCC4)ccc(c23)C(=O)N1c1ccccc1O	-115.5	88.7*	71.6*	·	-7.1	-69.8	38.9*	50.4*	152.2*	18.3
COc1cc(/C=C/C(=O)CC(=O)/C=C/c2ccc(O)c(OC)c2)ccc1O	-63.4	30.8*	139.2*	·	111.7	110.8	146.6*	135.2*	81.0*	8.6
COc1cc(/C=C(\C#N)C(=O)c2c[nH]c3ccccc23)cc(OC)c1O	-107.7	38.3*	127.8*	·	83.8*	165.9	155.8*	143.3*	159.2*	3.0
COc1ccc(C)cc1NC(=O)COC(=O)c1ccccc1SCC(=O)N1CCCC1	-0.8	7.4	-0.3	i	-1.1	-3.2	·	·	·	·
